Key:
Assay type in all cases: functional
Pseudomonas aeruginosa [1] = experiment: Sterilization time for contact germicidal efficiency (CGE) of salt was tested against at Pseudomonas aeruginosa at pH 7.0, concentration 1035.9 ppm
Outline: (§1)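 Test solutions of the quaternary salt in buffer stood 30 min at room temperature. 0.2 mL of overnight broth culture was added to 5 mL of solution. Inocula: S. aureus ATCC 6538 6-8 × 10^6 cfu/mL, P. aeruginosa ATCC 9027 12-13 × 10^6/mL, S. pyogenes ATCC 19615 5 × 10^6 cfu/mL. At 0.5-30 min intervals a loop was subcultured into nutrient broth and incubated 7 days at 37 °C. Sterilization time is the first interval giving no growth.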

Salmonella typhimurium [2] = experiment: (§2) Minimum inhibitory concentration of salt was tested against Salmonella Typhimurium […] at 0.1 M NaH2PO4 adjusted to pH 7.0; conditions: Salmonella enterica
Outline: (§3)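 Bacteria grown 18-20 h at 37 °C in tryptose phosphate broth, adjusted to OD650 0.01, then diluted into double-strength medium to about 2 × 10^5 viable organisms/mL. Compound in 0.1 M NaH2PO4 pH 7.0 was serially twofold diluted into sterile water and added 1:1 to the cultures. MIC read after 18-20 h at 37 °C, with viability, sterility and buffer controls.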

Streptococcus pyogenes [3] = experiment: Sterilization time for contact germicidal efficiency (CGE) of salt was tested against at Streptococcus pyogenes at pH 7.0, concentration 1035.9 ppm
Outline: (§4)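 Streptococcus pyogenes ATCC 19615 overnight culture, 5 × 10^6 cfu/mL; 0.2 mL into 5 mL test solution of salt in buffer, left 30 min at room temperature beforehand. At timed intervals (0.5 to 30 min), a 3-mm loop was transferred to sterile nutrient broth and incubated at 37 °C for 7 days. Sterilization time is the shortest interval without growth; buffer-only and viability controls were run.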

Staphylococcus aureus [4] = experiment: Sterilization time for contact germicidal efficiency (CGE) of salt was tested against Staphylococcus aureus at pH 7.0, concentration 1035.9 ppm; outline: as §1
Streptococcus pyogenes [5] = experiment: Sterilization time for contact germicidal efficiency (CGE) of salt was tested against at Streptococcus pyogenes at pH 7.0, concentration 896.0 ppm; outline: as §4
Pseudomonas aeruginosa [6] = experiment: Sterilization time for contact germicidal efficiency (CGE) of salt was tested against at Pseudomonas aeruginosa at pH 7.0, concentration 896.0 ppm; outline: as §1
Pseudomonas aeruginosa [7] = experiment: Sterilization time for contact germicidal efficiency (CGE) of salt was tested against at Pseudomonas aeruginosa at pH 7.0, concentration 1010.9 ppm; outline: as §1
Staphylococcus aureus [8] = experiment: Sterilization time for contact germicidal efficiency (CGE) of salt was tested against at Staphylococcus aureus at pH 7.0, concentration 1010 ppm
Outline: (§5)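 Staphylococcus aureus ATCC 6538, overnight broth culture at 6-8 × 10^6 cfu/mL; 0.2 mL inoculated into 5 mL of buffered quaternary salt solution pre-held 30 min at room temperature. Loop subcultures (3 mm) taken at 0.5-30 min intervals into nutrient broth, incubated at 37 °C for 7 days and read daily. The endpoint is the earliest time giving a growth-free subculture.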

Staphylococcus aureus [9] = experiment: Sterilization time for contact germicidal efficiency (CGE) of salt was tested against at Staphylococcus aureus at pH 6.0, concentration 1016 ppm; outline: as §5
Staphylococcus aureus [10] = experiment: Sterilization time for contact germicidal efficiency (CGE) of salt was tested against at Staphylococcus aureus at pH 8.0, concentration 1013 ppm; outline: as §5
Streptococcus pyogenes [11] = experiment: Sterilization time for contact germicidal efficiency (CGE) of salt was tested against at Streptococcus pyogenes at pH 7.0, concentration 1010 ppm; outline: as §4
Staphylococcus aureus [12] = experiment: Sterilization time for contact germicidal efficiency (CGE) of salt was tested against Staphylococcus aureus at pH 7.0, concentration 896.0 ppm; outline: as §1
Streptococcus pyogenes [13] = experiment: Sterilization time for contact germicidal efficiency (CGE) of salt was tested against at Streptococcus pyogenes at pH 7.0, concentration 1010.9 ppm; outline: as §4
Staphylococcus aureus [14] = experiment: Sterilization time for contact germicidal efficiency (CGE) of salt was tested against Staphylococcus aureus at pH 7.0, concentration 1010.9 ppm; outline: as §1
Pseudomonas aeruginosa [15] = experiment: Sterilization time for contact germicidal efficiency (CGE) of salt was tested against at Pseudomonas aeruginosa at pH 6.0, concentration 1016 ppm; outline: as §1
Pseudomonas aeruginosa [16] = experiment: Sterilization time for contact germicidal efficiency (CGE) of salt was tested against at Pseudomonas aeruginosa at pH 7.0, concentration 1010 ppm; outline: as §1
Pseudomonas aeruginosa [17] = experiment: Minimum inhibitory concentration of salt was tested against Pseudomonas aeruginosa at 0.1 M NaH2PO4 adjusted to pH 7.0
Pseudomonas aeruginosa [18] = experiment: Sterilization time for contact germicidal efficiency (CGE) of salt was tested against at Pseudomonas aeruginosa at pH 8.0, concentration 1013 ppm
Outline: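 Pseudomonas aeruginosa ATCC 9027 overnight broth culture (12-13 × 10^6 organisms/mL); 0.2 mL added to 5 mL buffered salt solution held 30 min at room temperature. At intervals from 0.5 to 30 min, a 3-mm loop was subcultured into nutrient broth and incubated at 37 °C for 7 days. Sterilization time is the shortest interval whose subculture gave no growth.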

Streptococcus pyogenes [19] = experiment: Sterilization time for contact germicidal efficiency (CGE) of salt was tested against at Streptococcus pyogenes at pH 6.0, concentration 1016 ppm; outline: as §4
Streptococcus pyogenes [20] = experiment: Sterilization time for contact germicidal efficiency (CGE) of salt was tested against at Streptococcus pyogenes at pH 8.0, concentration 1013 ppm; outline: as §4
Streptococcus pyogenes [21] = experiment: Minimum inhibitory concentration of salt was tested against Streptococcus pyogenes aureus at 0.1 M NaH2PO4 adjusted to pH 7.0
Pseudomonas aeruginosa [22] = experiment: Sterilization time for contact germicidal efficiency (CGE) of salt was tested against at Pseudomonas aeruginosa at pH 8.0, concentration 1008 ppm
Streptococcus pyogenes [23] = experiment: Sterilization time for contact germicidal efficiency (CGE) of salt was tested against at Streptococcus pyogenes at pH 6.0, concentration 1009 ppm
Staphylococcus aureus [24] = experiment: Sterilization time for contact germicidal efficiency (CGE) of salt was tested against at Staphylococcus aureus at pH 7.0, concentration 1026 ppm
Pseudomonas aeruginosa [25] = experiment: Sterilization time for contact germicidal efficiency (CGE) of salt was tested against at Pseudomonas aeruginosa at pH 6.0, concentration 1009 ppm
Staphylococcus aureus [26] = experiment: Minimum inhibitory concentration of salt was tested against Staphylococcus aureus aureus at 0.1 M NaH2PO4 adjusted to pH 7.0; outline: as §3
Bacillus subtilis = experiment: Minimum inhibitory concentration of salt was tested against Bacillus subtilis at 0.1 M NaH2PO4 adjusted to pH 7.0
Salmonella typhimurium [27] = experiment: as §2; conditions: Salmonella enterica; remark: listed apart in the source
Staphylococcus aureus [28] = experiment: Sterilization time for contact germicidal efficiency (CGE) of salt was tested against Staphylococcus aureus at pH 7.0, concentration 1026 ppm
Streptococcus pyogenes [29] = experiment: Sterilization time for contact germicidal efficiency (CGE) of salt was tested against at Streptococcus pyogenes at pH 8.0, concentration 1008 ppm
Streptococcus pyogenes [30] = experiment: Sterilization time for contact germicidal efficiency (CGE) of salt was tested against at Streptococcus pyogenes at pH 7.0, concentration 1026 ppm
Staphylococcus aureus [31] = experiment: Sterilization time for contact germicidal efficiency (CGE) of salt was tested against at Staphylococcus aureus at pH 6.0, concentration 1009 ppm
Pseudomonas aeruginosa [32] = experiment: Sterilization time for contact germicidal efficiency (CGE) of salt was tested against at Pseudomonas aeruginosa at pH 7.0, concentration 1026 ppm
Staphylococcus aureus [33] = experiment: Sterilization time for contact germicidal efficiency (CGE) of salt was tested against at Staphylococcus aureus at pH 8.0, concentration 1008 ppm

SMILES: CCCCCCCC(=O)OC[n+]1ccccc1.[Cl-]
- Time (Pseudomonas aeruginosa [1]): >30 min
- MIC (Salmonella typhimurium [2]): 1060 µg/mL
- Time (Streptococcus pyogenes [3]): >30 min
- Time (Staphylococcus aureus [4]): >30 min

SMILES: CCCCCCCCCCCC(=O)OC[n+]1ccccc1.[Cl-]
- Time (Streptococcus pyogenes [5]): 0.5 min
- Time (Pseudomonas aeruginosa [6]): 0.5 min
- Time (Pseudomonas aeruginosa [7]): 0.5 min
- Time (Staphylococcus aureus [8]): 0.5 min
- Time (Staphylococcus aureus [9]): 1 min
- Time (Staphylococcus aureus [10]): 0.5 min
- Time (Streptococcus pyogenes [11]): 0.5 min
- Time (Staphylococcus aureus [12]): 0.5 min
- Time (Streptococcus pyogenes [13]): 0.5 min
- Time (Staphylococcus aureus [14]): 0.5 min
- Time (Pseudomonas aeruginosa [15]): 0.5 min
- Time (Pseudomonas aeruginosa [16]): 0.5 min
- MIC (Pseudomonas aeruginosa [17]): 512 µg/mL
- Time (Pseudomonas aeruginosa [18]): 2 min
- Time (Streptococcus pyogenes [19]): 0.5 min
- Time (Streptococcus pyogenes [20]): 7 min

SMILES: CCCCCCCCCCCC(=O)OC[N+]12CCN(CC1)CC2.[Cl-]
- MIC (Streptococcus pyogenes [21]): 32.8 µg/mL
- Time (Pseudomonas aeruginosa [22]): 4 min
- Time (Streptococcus pyogenes [23]): 0.5 min
- Time (Staphylococcus aureus [24]): 0.5 min
- Time (Pseudomonas aeruginosa [25]): 0.5 min
- MIC (Staphylococcus aureus [26]): 65.5 µg/mL
- MIC (Bacillus subtilis): 32.8 µg/mL
- MIC (Salmonella typhimurium [27]): 524 µg/mL
- Time (Staphylococcus aureus [28]): 0.5 min
- Time (Streptococcus pyogenes [29]): 3 min
- Time (Streptococcus pyogenes [30]): 0.5 min
- Time (Staphylococcus aureus [31]): 7 min
- Time (Pseudomonas aeruginosa [32]): 3 min
- Time (Staphylococcus aureus [33]): 0.5 min
- MIC (Pseudomonas aeruginosa [17]): 1050 µg/mL

Reference: ChEMBL document CHEMBL1121429, “Soft drugs. 1. Labile quaternary ammonium salts as soft antimicrobials” (J Med Chem, 1980)
